Results collected from several papers.
Protocols differ between the studies behind these lines.
Target: Serine/threonine-protein kinase WNK4 (WNK4, Homo sapiens, UniProt Q96J92)

For FC(F)(F)Oc1cccc(-c2cnc3ccc(-c4ccncc4)nn23)c1, the remaining binding was 100% (binding, competition with immobilised ligand; 5 µM).
With Cc1cnc(Nc2ccc(C(=O)N3CCC(N4CCCC4)CC3)cc2)nc1-c1cc2ccccc2s1 the remaining binding was 73% (binding, competition with immobilised ligand; 1 µM).
O=C(Nc1ccc(Oc2ccc(F)cc2)cc1)N1CCc2ncccc2[C@H]1c1ccc(F)cc1 has a remaining binding of 85% (cell-free assay, competition with immobilised ligand; 1 µM).
With C[C@H]1CCN(c2nccc(-c3cnn4ncccc34)n2)C1 the remaining binding was 79% (binding; 1 µM).
With Nc1ncc2c(n1)-c1c([nH]c3ccc(C#CC4CC4)cc13)CCCC2 the remaining binding was 79% (binding, competition with immobilised ligand; 1 µM).
For C[C@@H](c1ccc(-n2cnc3c(N)ncnc32)cc1)N1CCc2nn(C)c(Cc3ccccc3)c2C1=O, the remaining binding was 75% (binding, competition with immobilised ligand; 0.1 µM).
O=C(Nc1c[nH]nc1C(=O)NC1CCNCC1)c1cc(F)cc(F)c1 has a remaining binding of 100% (binding, competition with immobilised ligand; 1 µM).
For F[C@@H]1CCN(c2nccc(-c3cnn4ncccc34)n2)C1, the remaining binding was 91% (binding; 1 µM).
The remaining binding of CC1=C(C#N)[C@@H](c2ccc3[nH]nc(C)c3c2)C(C#N)=C(c2ccc(Cl)cc2)N1 is reported as 100% (cell-free assay, competition with immobilised ligand; 1 µM).
O=C(NCCCN1CCOCC1)c1ccc(Nc2nccc(-c3cc4ccccc4s3)n2)cc1 has a remaining binding of 71% (binding, competition with immobilised ligand; 1 µM).
The remaining binding of COc1cnc(Nc2cccc(S(N)(=O)=O)c2)nc1N1CCN(c2ccccc2)C(=O)C1 is reported as 89% (binding, competition with immobilised ligand; 1 µM).
For CCCCN(CCCC)C(=O)CN1C[C@H](c2cc(OC)c3c(c2)OCO3)[C@@H](C(=O)O)[C@@H]1CC(C)(C)CCC, the remaining binding was 97.9% (cell-free assay, competition with immobilised ligand; 1 µM).
CC1CCCN1c1nccc(-c2cnn3ncccc23)n1 (stereo not drawn) has a remaining binding of 100% (binding; 1 µM).
For C=CC(=O)N1CCC(C(=O)NCC(=O)N2CCN(c3nc(-c4cnc(N)nc4C(F)F)nc(N4CCOCC4)n3)CC2)CC1, the remaining binding was 92% (binding, competition with immobilised ligand; 1 µM).
With CC(=O)N1CCC(c2ccc(C(=O)NC(=N)N)cc2C(F)(F)F)CC1 the remaining binding was 100% (cell-free assay, competition with immobilised ligand; 1 µM).
For N[C@H]1CCN(c2nccc(-c3cnn4ncccc34)n2)C1, the remaining binding was 84% (binding; 1 µM).
O=C(c1ccc(Nc2ncc(Cl)c(-c3ccc(Cl)s3)n2)cc1)N1CCC(N2CCCC2)CC1 has a remaining binding of 100% (binding, competition with immobilised ligand; 1 µM).
With CSc1cccnc1N1CCN(Cc2nc3ccccc3[nH]2)CC1 the remaining binding was 91% (cell-free assay, competition with immobilised ligand; 1 µM).
c1cnn2ncc(-c3ccnc(N4CCC45COC5)n3)c2c1 gave a remaining binding of 64% (binding; 1 µM).
CN(C)CC#Cc1ccc(OCCCc2sc(N3CCc4cccc(C(=O)Nc5nc6ccccc6s5)c4C3)nc2C(=O)O)c(F)c1 gave a remaining binding of 81% (cell-free assay, competition with immobilised ligand; 1 µM).
The remaining binding of CN(c1nccc(-c2cnn3ncccc23)n1)C1CC1 is reported as 100% (binding; 1 µM).
